In ChEMBL document CHEMBL3739330, “Phenolic group on A-ring is key for dracoflavan B as a selective noncompetitive inhibitor of α-amylase” (Bioorg Med Chem, 2015):
pIC50, pKi: −log10 of the molar value. The source made the active and inactive calls. No cut-off for these calls is given here.

How the values were obtained:
[1] = target: T1, Pancreatic alpha-amylase (Sus scrofa) (UniProt P00690); assay: Inhibition of porcine pancreatic alpha-amylase assessed as starch digestion up to 370 uM up to 120 mins by turbidity assay
T1 sequence (whole entry): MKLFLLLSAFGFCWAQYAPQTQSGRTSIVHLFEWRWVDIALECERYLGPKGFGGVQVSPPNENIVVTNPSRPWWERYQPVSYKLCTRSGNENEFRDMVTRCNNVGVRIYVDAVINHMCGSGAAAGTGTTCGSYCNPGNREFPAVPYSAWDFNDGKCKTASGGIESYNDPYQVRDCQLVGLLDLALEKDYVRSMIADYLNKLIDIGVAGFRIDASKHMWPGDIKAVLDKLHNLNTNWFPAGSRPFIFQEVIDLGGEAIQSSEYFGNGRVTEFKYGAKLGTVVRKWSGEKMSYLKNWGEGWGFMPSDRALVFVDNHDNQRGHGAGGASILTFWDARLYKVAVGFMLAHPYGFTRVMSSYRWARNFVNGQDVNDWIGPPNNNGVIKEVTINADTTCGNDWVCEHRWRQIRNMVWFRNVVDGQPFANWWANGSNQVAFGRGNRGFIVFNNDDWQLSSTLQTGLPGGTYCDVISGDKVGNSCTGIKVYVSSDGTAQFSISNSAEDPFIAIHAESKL

[2] = target: T2, Pancreatic alpha-amylase (Sus scrofa, UniProt P00690); assay: Inhibition of porcine pancreatic alpha-amylase assessed as starch digestion up to 120 mins by turbidity assay
T2 sequence (P00690 whole entry): T1 sequence (whole entry)

[3] = species: Rattus norvegicus; assay: Inhibition of rat intestine alpha-glucosidase assessed as starch digestion by turbidity assay
[4] = system: Aspergillus oryzae; assay: Inhibition of Aspergillus oryzae alpha-amylase
[5] = target: Alpha-amylase (Bacillus subtilis (strain 168), UniProt P00691); assay: Inhibition of Bacillus subtilis alpha-amylase
Chain of Alpha-amylase (P00691 whole entry): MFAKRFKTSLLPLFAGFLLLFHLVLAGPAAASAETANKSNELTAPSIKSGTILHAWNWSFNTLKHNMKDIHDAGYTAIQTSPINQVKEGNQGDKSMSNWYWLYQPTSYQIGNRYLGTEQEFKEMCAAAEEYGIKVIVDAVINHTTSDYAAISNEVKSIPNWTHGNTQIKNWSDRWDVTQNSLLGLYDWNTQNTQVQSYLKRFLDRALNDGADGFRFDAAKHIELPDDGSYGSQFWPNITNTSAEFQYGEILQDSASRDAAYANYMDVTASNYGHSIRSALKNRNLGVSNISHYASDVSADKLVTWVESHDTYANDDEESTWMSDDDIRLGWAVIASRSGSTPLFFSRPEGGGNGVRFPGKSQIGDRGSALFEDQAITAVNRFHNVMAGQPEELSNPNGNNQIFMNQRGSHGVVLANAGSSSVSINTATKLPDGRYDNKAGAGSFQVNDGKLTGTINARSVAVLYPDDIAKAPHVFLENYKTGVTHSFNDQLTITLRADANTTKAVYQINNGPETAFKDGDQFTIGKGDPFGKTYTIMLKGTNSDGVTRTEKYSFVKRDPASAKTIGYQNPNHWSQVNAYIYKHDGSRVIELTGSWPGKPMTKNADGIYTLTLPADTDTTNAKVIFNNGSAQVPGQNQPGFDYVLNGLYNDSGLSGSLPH

[6] = target: T2, Pancreatic alpha-amylase; assay: Non-competitive inhibition of porcine pancreatic alpha-amylase by Lineweaver-Burk plot analysis
Method in brief: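 Corn starch substrate 0.25–1 mg/mL, inhibitor at 11, 18 and 22 µM. Inhibitor (dissolved in methanol, diluted in 0.1 M sodium phosphate pH 6.9) preincubated with starch at 37 °C for 15 min. Enzyme then added and reaction stopped at 5 min with DNSA reagent. Boiled 5 min and absorbance read at 540 nm. Initial velocity taken from reducing sugar released. Mode assigned by Michaelis–Menten and Lineweaver–Burk analysis, with a buffer-only control.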

[7] = species: Rattus norvegicus; assay: Inhibition of rat intestine alpha-glucosidase assessed as starch digestion up to 370 uM up to 120 mins by turbidity assay

inhibition [1]	pIC50 [2]	further results	SMILES
inactive	–	–	Oc1cc(O)c2c(c1)O[C@@]1(c3ccc(O)c(O)c3)Oc3cc(O)c4c(c3[C@@H]2[C@H]1O)O[C@H](c1ccc(O)c(O)c1)[C@H](O)C4
–	4.92	–	COc1cc2c(c3c1CC[C@@H](c1ccccc1)O3)[C@H]1c3c(cc(OC(=O)c4cc(O)c(O)c(O)c4)c(C)c3OC)O[C@@](c3ccccc3)(O2)[C@@H]1O
–	4.64	–	COc1cc2c(c3c1CC[C@@H](c1ccccc1)O3)[C@H]1c3c(cc(O)c(C)c3OC)O[C@@](c3ccccc3)(O2)[C@@H]1O
–	–	inhibition [3]: Active	C[C@@H]1O[C@@H](O[C@@H]2[C@@H](O)[C@H](O)[C@H](O[C@H]3[C@H](O)[C@@H](O)C(O)O[C@@H]3CO)O[C@H]2CO)[C@@H](O)[C@H](O)[C@H]1N[C@H]1C=C(CO)[C@@H](O)[C@H](O)[C@H]1O (some centres undefined)
inactive	–	–	COc1cc2c(c3c1CC[C@@H](c1ccccc1)O3)[C@H]1c3c(cc(OC(C)=O)c(C)c3OC)O[C@@](c3ccccc3)(O2)[C@@H]1O
–	4.57	inhibition [4]: inactive; pIC50 [5]: 4.38; pKi [6]: 4.93	COc1cc2c(c3c1CC[C@@H](c1ccccc1)O3)[C@@H]1c3c(cc(O)c(C)c3OC)O[C@](c3ccccc3)(O2)[C@H]1O
inactive	–	–	COc1cc2c(c3c1CC[C@@H](c1ccccc1)O3)[C@H]1c3c(cc(OS(=O)(=O)O)c(C)c3OC)O[C@@](c3ccccc3)(O2)[C@@H]1O
Active	–	inhibition [7]: inactive	COc1cc2c(c3c1CC[C@@H](c1ccccc1)O3)[C@H]1c3c(cc(O)c(C)c3OC)O[C@@](c3ccccc3)(O2)[C@@H]1O (mixture of isomers)
inactive	–	–	COc1cc2c(c3c1CC[C@@H](c1ccccc1)O3)[C@H]1c3c(cc(OC(=O)c4ccccc4)c(C)c3OC)O[C@@](c3ccccc3)(O2)[C@@H]1O
inactive	–	–	COc1cc2c(c3c1CC[C@@H](c1ccccc1)O3)[C@H]1c3c(cc(OC(=O)c4cc(OC(C)=O)c(OC(C)=O)c(OC(C)=O)c4)c(C)c3OC)O[C@@](c3ccccc3)(O2)[C@@H]1O
